# High-throughput results from PubChem.
# MBD2 inh – MBD2-methylated oligo binding inhibition; 0.31% of 370,000 active; TR-FRET, MBD2 binding to methylated oligonucleotide; Q9UBB5; AID 686964; inhibition, % at 4.4 µM; in the data active = inhibition above about 13%
# Casp6 inh – inhibitors of human caspase-6; 0.53% of 350,000 active; purified caspase-6, Z-VEID-R110 cleavage fluorescence; P55212; AID 686996; inhibition, % at 12.5 µM;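 active = mean inhibition across replicates at least about 35%, with every replicate also reaching that limit, limit read from the data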;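 note: 0% = median of neutral control wells and 100% = no fluorescence left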
# LEDGF integ inh – blocks HIV-1 LEDGF/p75-dependent DNA integration; 0.64% of 370,000 active; TR-FRET IN-LEDGF/p75 DNA integration, Eu/Cy5; inhibition, % at 3.7 µM; AID 743269;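 active = inhibition above the screen-wide mean plus 3 SD, cut at about 13% in these data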;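 note: signal is the Cy5 over europium emission ratio at 671 and 618 nm; 0% = plate median of compound wells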
# TDP2 absorb – blocks human TDP2 phosphodiesterase activity | O95551 | recombinant TDP2, T5PNP hydrolysis, p-nitrophenol absorbance 415 nm | inhibition, % at 12.8 µM | 0.34% of 370,000 active | AID 720702;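 active = inhibition above the mean of all tested compounds plus 3 SD, set per campaign, cut at about 25% in these data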;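 note: 0% = DMSO with enzyme and 100% = buffer with substrate but no TDP2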
# Target sequence (O95551 whole entry, looked up): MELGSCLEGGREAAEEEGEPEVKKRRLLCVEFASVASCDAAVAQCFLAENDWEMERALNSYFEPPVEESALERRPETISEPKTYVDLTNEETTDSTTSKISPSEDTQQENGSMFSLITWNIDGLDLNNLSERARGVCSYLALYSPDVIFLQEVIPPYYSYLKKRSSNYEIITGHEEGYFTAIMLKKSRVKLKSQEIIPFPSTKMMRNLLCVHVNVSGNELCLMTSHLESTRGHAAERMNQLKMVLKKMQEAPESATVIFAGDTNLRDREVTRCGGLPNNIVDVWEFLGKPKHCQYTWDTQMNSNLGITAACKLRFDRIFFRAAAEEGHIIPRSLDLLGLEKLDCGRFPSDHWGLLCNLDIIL
#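 Test system: Human TDP2 enzyme | Reagent: 5 mM T5PNP | Compound dosing: 12.8 µM single point, 1% DMSO | Incubation: Enzyme reaction with compound for 2 h at 37 °C | Technique: p-Nitrophenol epi absorbance | Read-out: % inhibition relative to enzyme-containing and enzyme-free wells | Benchmarks: High control without enzyme, low control DMSO plus TDP2 | Replicates: Singlicate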
# NSD2 HMT inh – inhibitors of human histone methyltransferase NSD2 | NSD2 peptide methylation, AlphaScreen, 120 min | 0.54% of 310,000 active | inhibition, % at 12.5 µM | AID 743445; in the data active = inhibition above about 50%
# UHRF1 binding – blocks human UHRF1 binding to methylated DNA. inhibition, % at 4.4 µM. 0.75% of 370,000 active. UHRF1 binding to methylated oligo, TR-FRET. Q96T88. AID 687016; in the data active = inhibition above about 21%;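 note: UHRF1 SRA domain binding a hemimethylated CpG hairpin DNA probe; 0% = median of test compound wells and 100% = reference inhibitor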
# * marks the source's active call; other numbers are inactive results; / = not tested or not shown. This is a sample that favours compounds with a hit; in the whole collection about 1.9% have one here.
SMILES,MBD2 inh,Casp6 inh,LEDGF integ inh,TDP2 absorb,NSD2 HMT inh,UHRF1 binding
C[C@@H]1CCCCO[C@@H](CN(C)C(=O)C2CCCCC2)[C@H](C)CN([C@@H](C)CO)C(=O)c2cc(NC(=O)NC3CCCCC3)ccc2O1,/,3,/,/,/,/
COc1cc(C(=O)Oc2c(OC)cc(C(=S)N3CCOCC3)cc2OC)cc(OC)c1OC,2,0,-3,-6,10,24*
CCn1c(CNC(=O)COc2ccc(C(C)C)cc2)nnc1SCC(=O)Nc1ccccc1F,0,53*,-2,0,3,0
COc1ccc(-c2nnn(CC(=O)N(CCCO)C(C(=O)NC3CCCC3)c3ccncc3)n2)cc1 (stereo not drawn),-1,5,-9,-2,38,28*
Cc1ccc(C(=O)OCc2nc3ccsc3c(=O)[nH]2)o1,0,7,-3,9,3,0
COc1ccc2c(c1)c(=O)oc1c(C)c(OCc3cc(C(=O)O)oc3C)ccc12,2,51*,3,3,/,3
CCOC(=O)N1CCC(NC(=O)c2cc(C(=O)NCc3ccc(F)cc3)ccc2CO)CC1,11,/,9,3,/,23*
CCOC(=O)C1CCN(Cc2cn[nH]c2-c2ccccc2)CC1,-1,/,-3,7,126*,2
Cc1ccccc1N1CCN(C2CCCN(C(=O)CCN3CCCCC3=O)C2)CC1 (stereo not drawn),1,-1,4,-4,-4,24*
CO[C@H]1CC[C@@H]2CCOc3c(C#N)cccc3C(=O)N(C)C[C@H](c3ccccc3)CC(=O)N(C)C[C@@H]1O2,/,-4,/,/,/,/
CN(Cc1c(C(=O)N/N=C/c2ccccc2)nnn1-c1nonc1N)c1ccccc1,-5,5,3,-2,10,-2
Cc1ccc(-c2cnc(NC(=O)c3cccc(Br)c3)s2)c(C)c1,13,-3,-2,6,2,26*
CCCN(C)C[C@@H]1OCCCC[C@@H](C)Oc2ccc(NC(=O)NC(C)C)cc2C(=O)N([C@H](C)CO)C[C@@H]1C,/,-2,/,/,/,/
COc1ccc(NS(=O)(=O)c2cc(NC(=O)[C@H](C)NC(N)=O)ccc2N2CCCC2)cc1,-6,44*,0,-11,3,-4
CCc1ccc(-n2c(SCC(=O)NC3CCS(=O)(=O)C3)nc3ccccc3c2=O)cc1 (stereo not drawn),-2,45*,0,6,0,-1
CCC(C)n1c(NC(=O)c2ccccc2)c(C#N)c2nc3ccccc3nc21 (stereo not drawn),2,/,28*,77*,/,8
COc1cc(O)c(CCC(=O)c2ccc(OC)c(OC)c2)c(OC)c1,2,2,-3,-19,42,63*
Cc1ccc(N2CC(C(=O)N3CCc4ccccc43)CC2=O)cc1 (stereo not drawn),0,6,-1,11,/,-1
Cc1cc(/C=N/Nc2ccc([N+](=O)[O-])cn2)c(C)n1-c1ccc(C(=O)O)cc1,-1,43*,13,2,1,-4
COc1cc(O)c2c(c1)oc(=O)c1c3cc(O)c(O)cc3oc21,/,77*,/,/,/,/
CCC(=O)Nc1c(C#N)c2nc3ccccc3nc2n1-c1ccc(C)cc1,-3,54*,-1,-6,43,-7
C[C@H]1CN([C@@H](C)CO)C(=O)c2cc(NC(=O)c3ccncc3)ccc2O[C@@H]1CN(C)S(=O)(=O)c1cn(C)cn1,/,-1,/,/,/,/
CCn1c(=O)cc(OCC(=O)NCCCN2CCC(C)CC2)c2ccccc21,-5,/,-5,-1,4,-1
COc1ccc(NC(=O)Nc2ccc3c(c2)C(=O)N([C@@H](C)CO)C[C@@H](C)[C@H](CN(C)C(=O)Nc2cccc4ccccc24)OCCCC[C@H](C)O3)cc1,/,-1,/,/,/,/
CCN(CC)S(=O)(=O)c1cc(C(=O)Nc2ccccc2[N+](=O)[O-])ccc1Cl,6,/,0,0,-5,22*
SMILES,MBD2 inh,Casp6 inh,LEDGF integ inh,TDP2 absorb,NSD2 HMT inh,UHRF1 binding
CSc1ccc(Cl)c(C(=O)OCC(=O)NCC(C)C)c1,3,/,-3,-4,-1,0
COc1ccc(NC(=O)N2C[C@H](O)COC[C@@H]3O[C@H](CC(=O)N4CCN(C)CC4)CC[C@H]32)cc1,/,2,/,/,/,/
Cc1ccc(Cl)cc1NC(=O)CSc1sc2c(O)cc(=O)[nH]c2c1C#N,5,44*,2,2,3,6
O=C(CCc1ccccc1)Nc1cccc(NC(=O)CCc2ccccc2)c1,-1,-4,0,-6,-1,1
CC1=C(C(=O)N2CCOCC2)CC(CC(=O)NC2CC2)C(=O)N1Cc1ccccc1 (stereo not drawn),4,-3,-5,-4,/,7
COc1ccc(C(=O)CCc2ccc(OC)c(OC)c2)cc1,-1,-1,7,-26,1,4
Cn1cccc1/C=N/NC(=O)c1ccc[n+]([O-])c1,1,-1,2,12,-1,22*
CCc1nc(SCC(=O)O)c(C#N)c2c1CCCC2,3,1,-6,-1,0,0
Cc1ccnc(-n2c(C)cc(C=O)c2C)c1,4,-5,4,0,2,23*
COC(=O)c1ccc(C(=O)O)nc1,0,2,6,-8,10,22*
CCn1c(SCC(=O)NCc2ccc3c(c2)OCO3)nc2c(c1=O)SCC2,-3,3,18*,1,0,1
N#C/C(=C/c1ccco1)C(N)=S,-5,46*,4,12,-14,-7
O=C(N/N=C/c1cc(Br)c(Br)o1)C(O)c1ccccc1 (stereo not drawn),-4,40*,-1,-12,15,-4
C[C@H]1CN([C@@H](C)CO)S(=O)(=O)c2ccc(C#CC3CC3)cc2O[C@@H]1CN(C)Cc1cccnc1,/,2,/,/,/,/
C/C=C(/C)C(=O)Nc1cccc(C2=NOC3(C2)C[C@H](C(N)=O)N(C(=O)c2ccc(Cl)cc2)C3)c1 (stereo partly drawn),2,4,-1,6,/,0
Cc1cc(NC(=O)CSc2ccc3nnc(CCNC(=O)c4ccccc4)n3n2)no1,-2,0,-4,6,0,-1
CC(C)(C)c1ccc(C(=O)Nn2c(CCC(=O)O)ccc2-c2cccs2)cc1,0,39*,1,-6,5,-4
Cc1cccc(N(CC(=O)NC2CCCC2)C(=O)c2nsc(Cl)c2Cl)c1C,-3,3,3,2,-2,0
COc1ccc(Oc2c(OC)cc(NCc3ccc(CN)cc3)c3ncccc23)cc1,2,21,2,7,76*,0
COCC(=O)Nc1ccc2c(c1)OC[C@@H](C)NC[C@@H](C)[C@H](OC)CN(C)C2=O,/,1,/,/,/,/
CCOC(=O)C1=C(C)NC(=O)NC1c1ccco1 (stereo not drawn),2,46*,-1,4,5,1
CCOC(=O)/C(C#N)=C/Nc1ccccc1NS(=O)(=O)c1ccc(C)c(C)c1,-5,-1,3,9,1,20
O=Cc1ccc(OCc2cn(CC(=O)c3ccc(O)cc3)nn2)cc1,-1,2,2,-6,/,0
